Experiments:
[1] = Population pharmacokinetic; format: in vivo, human; details: SOLNC 0.8 and 2 mg/mL (phase III studies and commercial formulations)
Outline: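 Pooled plasma data from 159 children with achondroplasia on daily subcutaneous vosoritide (2.5–30 µg/kg) across three phase II and two phase III trials. Samples were assayed by validated ELISA or electrochemiluminescence, and mostly pre-dose points were excluded. The fit was a one-compartment model with change-point first-order absorption (Ka1/Ka2) and first-order elimination, using log-transform-both-sides and SAEM/importance sampling. Covariates were added stepwise (p<0.01) with backward elimination, against a reference weight of 20 kg.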

[2] = test system: children with achondroplasia; details: 15 µg/kg per day, 1-year period, analysis of covariance; cited from earlier work

effect of dosing solution concentration on relative bioavailability (F) [1]: did not have any effect on F
Structure (SMILES): CC[C@H](C)[C@@H]1NC(=O)[C@H](CCCNC(=N)N)NC(=O)[C@H](CC(=O)O)NC(=O)[C@H](CC(C)C)NC(=O)[C@H](CCCCN)NC(=O)[C@H](CC(C)C)NC(=O)CNC(=O)[C@H](Cc2ccccc2)NC(=O)[C@@H](NC(=O)CNC(=O)[C@H](CCCCN)NC(=O)[C@H](CO)NC(=O)[C@H](CC(C)C)NC(=O)CNC(=O)[C@H](CCCCN)NC(=O)[C@H](CCCCN)NC(=O)[C@H](CC(N)=O)NC(=O)[C@H](C)NC(=O)CNC(=O)[C@H](CCCCN)NC(=O)[C@H](Cc2ccc(O)cc2)NC(=O)[C@H](CCCCN)NC(=O)[C@H](CCCNC(=N)N)NC(=O)[C@H](C)NC(=O)[C@H](CC(N)=O)NC(=O)[C@@H]2CCCN2C(=O)[C@H](Cc2c[nH]cn2)NC(=O)[C@H](CCC(=O)O)NC(=O)[C@H](CCC(N)=O)NC(=O)CNC(=O)[C@@H]2CCCN2)CSSC[C@@H](C(=O)O)NC(=O)CNC(=O)[C@H](CC(C)C)NC(=O)CNC(=O)[C@H](CO)NC(=O)[C@H](CCSC)NC(=O)[C@H](CO)NC(=O)CNC1=O [vosoritide]
increase in annualized growth velocity (least squares mean change from baseline) compared with placebo [2]: 1.57 cm/year

— paper PMC11106139 (Clinical Pharmacokinetics, 2024)
